No end group written: not given here.
Columns and labels:
αMI-domain [1] = target: T1, αMI-domain (Homo sapiens, UniProt P11215); details: covalently coupled to the cellulose membrane; cited from earlier work
αMI-domain [2] = target: T1, αMI-domain; assay type: binding
[3] = tested on: macrophages isolated from αMβ2-deficient mice; test: Transwell migration of thioglycolate-elicited peritoneal macrophages; assay type: cell-based; details: 90 min, LL-37 1 μg/mL, fMLP 100 nM
Summary of the method: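 Thioglycolate-elicited peritoneal monocyte/macrophages from wild-type and αMβ2-deficient mice, purified by anti-F4/80-PE selection. Placed in Transwell inserts with chemoattractant below: LL-37 1 μg/mL or fMLP 100 nM. Allowed to migrate 90 min.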

U937 monocytic cells = test: Chemotaxis of U937 cells towards an agarose drop on coverslips; assay type: cell-based, human; details: agarose gel with 15 μg/mL LL-37; 2 h at 37 °C
Summary of the method: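 U937 cells on 22 × 22 mm coverslips. A 10 μL drop of 1% agarose in HBSS, with LL-37 at 15 μg/mL final, sits ~1.5 mm from one corner; a control agarose drop sits in the opposite corner; both polymerise 5 min. Coverslips are submerged in RPMI 1640/10% FBS. 5 × 10^4 cells are loaded centrally, then 2 h at 37 °C, 5% CO2. Migration photographed at 2 mm intervals (20× objective); blocking variant uses anti-αM mAb 44a.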

[4] = tested on: αMβ2-expressing HEK293 cells; test: Transwell migration of αMβ2-expressing HEK293 cells; assay type: cell-based; details: concentration-dependent, 16 h at 37 °C
Summary of the method: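 Transwell, 5 μm pores: 3 × 10^5 αMβ2-HEK293 cells in the upper chamber, LL-37 (0.1–2 μg/mL) below, 16 h at 37 °C. Cells on the filter underside are fixed with paraformaldehyde, hematoxylin-stained and counted (mean cells/view ± standard error, ≥3 experiments). Blocking: 15 min pretreatment with 20 μg/mL anti-αM 44a, anti-β2 IB4 or non-inhibitory OKM1, LL-37 at 0.5 μg/mL. Medium-alone control.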

αMβ2 on neutrophils = test: Flow cytometry of the activation-dependent CBRM1/5 epitope on neutrophils; assay type: cell-based, human
Summary of the method: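 Human blood neutrophils, isolated sterilely, at 10^6 per 0.1 mL in HBSS/0.1% BSA. Exposed 5 min at 22 °C to LL-37 (0.5–10 μg/mL) or fMLP (200 nM). Then Alexa 488-conjugated activation-dependent mAb CBRM1/5, 30 min on ice. Epitope-positive cells counted by flow cytometry. Some samples pretreated with NIF (1 μg/mL) before LL-37 at 4 or 10 μg/mL.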

T1 sequence (P11215 139-331): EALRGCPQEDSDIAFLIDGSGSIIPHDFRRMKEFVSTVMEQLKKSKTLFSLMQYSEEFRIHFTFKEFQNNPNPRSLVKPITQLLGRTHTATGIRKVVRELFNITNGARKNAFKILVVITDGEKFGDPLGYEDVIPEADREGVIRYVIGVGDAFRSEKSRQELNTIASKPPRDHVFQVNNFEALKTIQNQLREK

Compound	IC50 (αMI-domain [2])	further results
YSMKKTTMKIIPFNRLTIG [P2]		αMI-domain binding of the cellulose-coupled peptide (αMI-domain [1]): bound the αMI-domain
QVLRIRKRA [QVLRIRKRA]	8.4 ± 0.5 µM	
ARLPIWF [ARLPIWF]	17 ± 3 µM	
LQLRFPRFV [LQLRFPRFV]	10.5 ± 1.6 µM	
RKLRSLWRR [RKLRSLWRR]	2.5 ± 0.2 µM	
fMLP		migration of macrophages from αMβ2-deficient mice [3]: migrated
CC(C)C[C@H](NC(=O)[C@H](CC(C)C)NC(=O)[C@H](CCCNC(=N)N)NC(=O)[C@@H](N)CC(N)=O)C(=O)N[C@@H](CC(C)C)C(=O)N[C@H](C(=O)NCC(=O)O)[C@@H](C)O [NRLLLTG]	110 ± 16 µM	
GRLPMPW [GRLPMPW]	36 ± 7 µM	
LLGDFFRKSKEKIGKEFKRIVQRIKDFLRNLVPRTES [LL-37]		chemotactic response of U937 cells (U937 monocytic cells): induced a chemotactic response; LL-37 concentrations at which migration occurred [4]: 0.1 to 2 µg/mL; migration of macrophages from αMβ2-deficient mice [3]: did not induce migration; number of cells expressing the activation epitope compared with fMLP (αMβ2 on neutrophils; 10 μg/mL LL-37 versus fMLP 200 nM): slightly higher; expression of the CBRM1/5 activation epitope on neutrophils (αMβ2 on neutrophils; LL-37 0.5–10 μg/mL, 5 min at 22 °C, mAb CBRM1/5-Alexa 488, FACS): induced expression of the CBRM1/5 epitope in a concentration-dependent manner
TMKIIPFNRLTIG [P2-C]	30 ± 2.5 µM	
SSVKKYRPKYCGS [CCN1-H2]		αMI-domain binding of the cellulose-coupled peptide (αMI-domain [1]): bound the αMI-domain
SVNKYRGTAGNA [SVNKYRGTAGNA]	93 ± 11 µM	
